One molecule from publication PMC7312786 (Biochemistry, 2018) can be followed below.

What all share (type): biochemical
One assay has as its target T1, hRev1 (Homo sapiens, UniProt Q9UBZ9).
T1 sequence (Q9UBZ9 330-833): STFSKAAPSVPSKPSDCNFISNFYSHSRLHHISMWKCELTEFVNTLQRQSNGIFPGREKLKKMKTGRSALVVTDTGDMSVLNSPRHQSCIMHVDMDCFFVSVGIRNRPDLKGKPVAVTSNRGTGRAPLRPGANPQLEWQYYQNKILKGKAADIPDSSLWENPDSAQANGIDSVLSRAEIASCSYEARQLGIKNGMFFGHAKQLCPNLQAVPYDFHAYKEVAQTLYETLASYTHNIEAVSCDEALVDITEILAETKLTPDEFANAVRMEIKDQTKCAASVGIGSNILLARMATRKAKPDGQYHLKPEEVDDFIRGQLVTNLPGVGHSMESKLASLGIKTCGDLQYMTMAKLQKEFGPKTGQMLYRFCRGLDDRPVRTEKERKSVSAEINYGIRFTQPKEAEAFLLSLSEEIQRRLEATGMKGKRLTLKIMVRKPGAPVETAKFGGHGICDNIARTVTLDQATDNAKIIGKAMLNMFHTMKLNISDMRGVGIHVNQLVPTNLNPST
As to the kind of experiment: Gel-based pol extension assay, hRev1. The following applies: read-out: IC50, hRev1, gel-based assay; best-fit value (95% confidence interval), three experiments.

In another assay the target is T2, hpol κ (Homo sapiens, UniProt Q9UBT6).
T2 sequence (Q9UBT6 19-526): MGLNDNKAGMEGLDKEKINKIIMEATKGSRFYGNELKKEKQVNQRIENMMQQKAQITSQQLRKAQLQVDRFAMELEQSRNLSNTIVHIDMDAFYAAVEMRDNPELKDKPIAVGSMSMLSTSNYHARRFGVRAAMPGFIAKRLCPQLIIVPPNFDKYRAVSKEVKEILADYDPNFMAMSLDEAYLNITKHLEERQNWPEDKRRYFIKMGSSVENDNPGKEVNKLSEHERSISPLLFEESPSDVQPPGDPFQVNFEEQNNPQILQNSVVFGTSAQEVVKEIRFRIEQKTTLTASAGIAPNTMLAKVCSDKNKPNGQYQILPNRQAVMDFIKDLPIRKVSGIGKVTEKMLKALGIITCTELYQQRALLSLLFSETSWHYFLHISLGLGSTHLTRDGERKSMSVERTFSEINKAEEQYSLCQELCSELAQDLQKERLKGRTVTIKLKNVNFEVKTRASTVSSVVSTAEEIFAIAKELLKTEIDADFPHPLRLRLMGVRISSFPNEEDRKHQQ
Description: Gel-based pol extension assay, hpol κ. The gist of the method: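 Gel extension assay with hpol ι core (residues 1–446) or hpol κ core (residues 19–526). Enzyme 2 nM preincubated 5 min with increasing test compound in 50 mM HEPES pH 7.5, 50 mM NaCl, 1 mM DTT, 0.1 mg/mL BSA, 10% glycerol. Started at 37 °C with 200 nM FAM-labeled 13/18-mer primer–template, 10 μM each dNTP, 5 mM MgCl₂. Quench: 20 mM EDTA/95% formamide, 95 °C. Triplicate; IC50 mean ± SD.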

In the next assay the target is T3, hpol η (Homo sapiens, UniProt Q9Y253).
T3 sequence (Q9Y253 1-437): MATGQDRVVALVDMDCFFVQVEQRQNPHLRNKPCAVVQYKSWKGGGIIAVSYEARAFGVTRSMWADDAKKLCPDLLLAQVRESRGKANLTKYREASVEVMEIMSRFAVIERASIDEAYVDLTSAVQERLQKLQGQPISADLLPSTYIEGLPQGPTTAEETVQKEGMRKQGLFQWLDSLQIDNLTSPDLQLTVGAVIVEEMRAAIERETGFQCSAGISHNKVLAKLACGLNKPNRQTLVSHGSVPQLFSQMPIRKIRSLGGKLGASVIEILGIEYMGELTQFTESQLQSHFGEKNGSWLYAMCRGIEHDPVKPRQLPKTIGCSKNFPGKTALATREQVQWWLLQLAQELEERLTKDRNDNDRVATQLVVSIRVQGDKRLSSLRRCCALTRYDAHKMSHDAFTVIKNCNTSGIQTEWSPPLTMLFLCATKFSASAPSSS
Description: Fluorescence-based DNA polymerase activity assay, hpol η. The following applies: 20 μM PNR-7-02; mean (±SD), three experiments.

The next assay concerns the target TbPol I (Mycobacterium tuberculosis, UniProt P9WNU5). Description: Fluorescence-based pol activity assay, Tb Pol I. The following applies: 20 μM PNR-7-02; mean (±SD).

Each structure is given as a SMILES string. “And” between values parts separate entries of the source, which are not always exact repeats. Equal entries are not always repeated.

TbPol I, sequence (P9WNU5 whole entry): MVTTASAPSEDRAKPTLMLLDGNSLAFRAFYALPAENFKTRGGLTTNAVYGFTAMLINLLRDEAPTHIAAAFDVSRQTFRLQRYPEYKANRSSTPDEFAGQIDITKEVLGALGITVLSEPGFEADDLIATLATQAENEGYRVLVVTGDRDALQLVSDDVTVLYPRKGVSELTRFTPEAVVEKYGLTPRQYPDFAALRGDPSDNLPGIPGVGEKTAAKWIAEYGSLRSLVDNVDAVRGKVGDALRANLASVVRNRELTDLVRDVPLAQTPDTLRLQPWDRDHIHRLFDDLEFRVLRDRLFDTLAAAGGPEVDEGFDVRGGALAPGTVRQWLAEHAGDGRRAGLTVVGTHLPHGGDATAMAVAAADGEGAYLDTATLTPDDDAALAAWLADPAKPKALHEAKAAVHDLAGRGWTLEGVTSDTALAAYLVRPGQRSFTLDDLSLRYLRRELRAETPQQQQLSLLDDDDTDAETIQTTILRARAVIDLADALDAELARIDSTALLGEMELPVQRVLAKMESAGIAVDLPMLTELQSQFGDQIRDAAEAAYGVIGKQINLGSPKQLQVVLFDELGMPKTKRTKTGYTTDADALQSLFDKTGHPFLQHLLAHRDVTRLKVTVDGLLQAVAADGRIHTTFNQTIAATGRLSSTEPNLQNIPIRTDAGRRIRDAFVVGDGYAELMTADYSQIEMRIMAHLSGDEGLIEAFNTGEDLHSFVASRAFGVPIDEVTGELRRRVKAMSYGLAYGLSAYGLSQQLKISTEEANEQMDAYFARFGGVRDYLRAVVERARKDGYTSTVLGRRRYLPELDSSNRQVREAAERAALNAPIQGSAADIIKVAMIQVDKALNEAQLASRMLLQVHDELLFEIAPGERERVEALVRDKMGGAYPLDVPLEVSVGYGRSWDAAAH

As for `O=C1NC(=S)NC(=O)C1=Cc1cn(Cc2ccc3ccccc3c2)c2ccc(Cl)cc12` [PNR-7-02, 5-((5-chloro-1-(naphthalen-2-ylmethyl)-1H-indol-3-yl)methylene)-2-thioxodihydropyrimidine-4,6-(1H,5H)-dione], the IC50 on hRev1 turned out to be 8 µM; at hpol κ (read-out: IC50, hpol κ, gel-based assay, best-fit value (95% confidence interval), three experiments), 22 µM. In addition, on hpol κ (gel-based assay, relative to hpol η / hRev1), the “Increase in IC50 against hpol κ” value is recorded as around 3 fold. The “Pol activity relative to DMSO control, hpol η” value on hpol η was 4.4 (±3.8) % and < 5%. The “Pol activity relative to DMSO control, TbPol I” value on TbPol I is 93 (±2) %.
